Values joined by “and” are separate entries in the source; they are usually repeats but may differ in a detail not shown here. Equal entries are not always repeated.
Experiments:
H3K56ac peptide = experiment: ITC
[1] = system: MLL-CBP immortalized murine bone marrow cells; experiment: WST1 cytotoxicity assay; type: cell-based, mouse; details: significant cytotoxicity only at high concentrations and prolonged exposure
In short: (§1)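 WST1 cytotoxicity assay. Cells were murine bone marrow cells immortalized by retroviral MLL-CBP expression, or MLL-AF9 leukemic blasts isolated from mice transplanted with bone marrow retrovirally expressing that oncogene. Signal was expressed as mean percentage of vehicle-treated cells ±SD, n=4; ANOVA with Dunnett multiple comparison.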

α1A = α1A (Homo sapiens, UniProt P35348); details: both stereoisomers; low µM region
MLL-AF9+ AML cells [2] = experiment: transplantation of pre-treated MLL-AF9+ AML cells into secondary recipients; type: in vivo, mice; details: cells pre-treated 5 µM 3 days; 5-50 x 10^3 cells transplanted
In short: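 Leukemic blasts were taken from mice that developed AML after transplantation of bone marrow retrovirally expressing MLL-AF9. Blasts were treated ex vivo with 5 µM test compound or DMSO for 3 days. Limiting doses (50 000, 10 000, 5 000, 500 cells) went into irradiated syngeneic secondary recipients, n=4/5 per group. Disease-free survival was compared by log-rank (Mantel-Cox) test.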

KASUMI-1 = experiment: clonogenic growth in methylcellulose; type: cell-based, human; details: dose dependent
In short: (§2)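 Human leukemic cell lines were plated in methylcellulose with different doses of test compound, and colony growth was scored. Counts are mean percentage of vehicle-treated ±SD, n=3; ANOVA with Dunnett multiple comparison.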

5HT1 = details: both stereoisomers; low µM region
BRD4(2) [3] = molecular target: T1, BRD4(2) (Homo sapiens, UniProt O60885); experiment: isothermal titration calorimetry; type: binding
[4] = system: KASUMI-1, MOLM13 and SEM cells; experiment: WST1 proliferation/survival assay, single agents and combinations; type: cell-based, human; details: for activity alone in WST1 assay: single agent, different for each cell line
KASUMI-1 cells [5] = experiment: cell cycle analysis by flow cytometry; type: cell-based, human; details: day 2 and 3, more pronounced at day 6
MOLM13 cells = experiment: WST1 proliferation/survival assay, combination; type: cell-based, human; details: combination with doxorubicin
[6] = system: 12 stimulated primary human co-cultured cell types; experiment: BioMAP panel of stimulated primary co-cultured cell types; type: cell-based
In short: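 BioMAP profiling in four human haematopoietic co-culture systems, each treated with test compound: Sag and LPS (peripheral blood mononuclear cells with venular endothelial cells), BT (B cells with peripheral blood mononuclear cells), and IMphg (venular endothelial cells with M1 macrophages). Marker protein read-outs were monitored.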

CBP bromodomain [7] = molecular target: T2, CBP bromodomain (Homo sapiens, UniProt Q92793); details: read-out: IC50 displacing H3K56ac from the CBP binding site; AlphaScreen, H3K56ac peptide
T2 sequence (Q92793 1085-1192 limits assumed): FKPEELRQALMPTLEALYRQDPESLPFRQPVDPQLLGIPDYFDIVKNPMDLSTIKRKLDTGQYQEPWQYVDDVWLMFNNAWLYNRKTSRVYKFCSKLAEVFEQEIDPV

[8] = system: bromodomains of the BET family members; experiment: BLI selectivity screen, panel of 42 bromodomains; type: binding; details: only BET family identified among 42 bromodomains
MLL-AF9+ AML cells [9] = experiment: cell surface marker expression after liquid culture exposure; type: cell-based, mouse; details: 5 µM, 3 days
[10] = system: primary blast cells from AML patients; experiment: clonogenic growth of primary cells in methylcellulose; type: cell-based, human; details: five AML patients
In short: (§3)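 Primary human cells were grown in methylcellulose with test compound: CD34+ cells from healthy donors (n=3) or AML patient blasts (n=5). Colonies and cell numbers are expressed as mean percentage of vehicle-treated ±SD; ANOVA with Dunnett. Morphology was assessed by Giemsa-Wright stain after DMSO or 5 µM treatment.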

[11] = system: primary murine MLL-AF9+ leukemic blasts; experiment: WST1 cytotoxicity assay; type: cell-based, mouse
In short: as §1

[12] = system: 12 human cell lines that form visible colonies in methylcellulose; experiment: clonogenic growth in methylcellulose, human leukemic cell line panel; type: cell-based; details: all 12 colony-forming human leukemic lines
isolated CBP bromodomain = isolated CBP bromodomain (Homo sapiens, UniProt Q92793); experiment: NanoBRET, NanoLuc CBP bromodomain / Halo-tagged Histone H3.3; type: cell-based; details: read-out: cellular IC50, construct containing the bromodomain only
Chain of isolated CBP bromodomain (Q92793 1085-1192 limits assumed): as above

p300 bromodomain = p300 bromodomain (Homo sapiens, UniProt Q09472); experiment: isothermal titration calorimetry; type: binding; details: read-out: dissociation constant (KD); ITC, in solution
Chain of p300 bromodomain (Q09472 1049-1156 limits assumed): as the sequence (Q92793 1085-1192 limits assumed) above, with N47S, V73I, F93Y, A98S counted along it

[13] = system: MLL-CBP immortalized murine bone marrow cells; experiment: clonogenic growth and replating in methylcellulose; type: cell-based, mouse; details: more apparent upon re-plating
In short: (§4)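 Methylcellulose colony formation with serial re-plating, using either MLL-CBP immortalized murine bone marrow progenitors or MLL-AF9 leukemic blasts treated with test compound. Colonies are expressed as mean percentage of vehicle-treated ±SD, n=2; ANOVA with Dunnett multiple comparison.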

CBP bromodomain [14] = molecular target: T2, CBP bromodomain; experiment: temperature shift assay; type: binding
BRD4(2) [15] = molecular target: T1, BRD4(2); experiment: temperature shift assay; type: binding; details: second bromodomain of BRD4
[16] = system: primary murine MLL-AF9+ leukemic blasts; experiment: clonogenic re-plating assay in methylcellulose; type: cell-based, mouse
In short: as §4

[17] = system: peripheral CD34+ cells from healthy donors; experiment: clonogenic growth of primary cells in methylcellulose; type: cell-based, human; details: three healthy donors
In short: as §3

KASUMI-1 cells [18] = experiment: apoptosis, 7-AAD/AnnexinV staining; type: cell-based, human; details: prolonged exposure, day 5, liquid culture
p300 = p300 (Homo sapiens, UniProt Q09472); experiment: ChIP-PCR of p300 occupancy at TNFSF13B and ID2; type: cell-based; details: KASUMI-1, 3 µM
Chain of p300 (Q09472 whole entry): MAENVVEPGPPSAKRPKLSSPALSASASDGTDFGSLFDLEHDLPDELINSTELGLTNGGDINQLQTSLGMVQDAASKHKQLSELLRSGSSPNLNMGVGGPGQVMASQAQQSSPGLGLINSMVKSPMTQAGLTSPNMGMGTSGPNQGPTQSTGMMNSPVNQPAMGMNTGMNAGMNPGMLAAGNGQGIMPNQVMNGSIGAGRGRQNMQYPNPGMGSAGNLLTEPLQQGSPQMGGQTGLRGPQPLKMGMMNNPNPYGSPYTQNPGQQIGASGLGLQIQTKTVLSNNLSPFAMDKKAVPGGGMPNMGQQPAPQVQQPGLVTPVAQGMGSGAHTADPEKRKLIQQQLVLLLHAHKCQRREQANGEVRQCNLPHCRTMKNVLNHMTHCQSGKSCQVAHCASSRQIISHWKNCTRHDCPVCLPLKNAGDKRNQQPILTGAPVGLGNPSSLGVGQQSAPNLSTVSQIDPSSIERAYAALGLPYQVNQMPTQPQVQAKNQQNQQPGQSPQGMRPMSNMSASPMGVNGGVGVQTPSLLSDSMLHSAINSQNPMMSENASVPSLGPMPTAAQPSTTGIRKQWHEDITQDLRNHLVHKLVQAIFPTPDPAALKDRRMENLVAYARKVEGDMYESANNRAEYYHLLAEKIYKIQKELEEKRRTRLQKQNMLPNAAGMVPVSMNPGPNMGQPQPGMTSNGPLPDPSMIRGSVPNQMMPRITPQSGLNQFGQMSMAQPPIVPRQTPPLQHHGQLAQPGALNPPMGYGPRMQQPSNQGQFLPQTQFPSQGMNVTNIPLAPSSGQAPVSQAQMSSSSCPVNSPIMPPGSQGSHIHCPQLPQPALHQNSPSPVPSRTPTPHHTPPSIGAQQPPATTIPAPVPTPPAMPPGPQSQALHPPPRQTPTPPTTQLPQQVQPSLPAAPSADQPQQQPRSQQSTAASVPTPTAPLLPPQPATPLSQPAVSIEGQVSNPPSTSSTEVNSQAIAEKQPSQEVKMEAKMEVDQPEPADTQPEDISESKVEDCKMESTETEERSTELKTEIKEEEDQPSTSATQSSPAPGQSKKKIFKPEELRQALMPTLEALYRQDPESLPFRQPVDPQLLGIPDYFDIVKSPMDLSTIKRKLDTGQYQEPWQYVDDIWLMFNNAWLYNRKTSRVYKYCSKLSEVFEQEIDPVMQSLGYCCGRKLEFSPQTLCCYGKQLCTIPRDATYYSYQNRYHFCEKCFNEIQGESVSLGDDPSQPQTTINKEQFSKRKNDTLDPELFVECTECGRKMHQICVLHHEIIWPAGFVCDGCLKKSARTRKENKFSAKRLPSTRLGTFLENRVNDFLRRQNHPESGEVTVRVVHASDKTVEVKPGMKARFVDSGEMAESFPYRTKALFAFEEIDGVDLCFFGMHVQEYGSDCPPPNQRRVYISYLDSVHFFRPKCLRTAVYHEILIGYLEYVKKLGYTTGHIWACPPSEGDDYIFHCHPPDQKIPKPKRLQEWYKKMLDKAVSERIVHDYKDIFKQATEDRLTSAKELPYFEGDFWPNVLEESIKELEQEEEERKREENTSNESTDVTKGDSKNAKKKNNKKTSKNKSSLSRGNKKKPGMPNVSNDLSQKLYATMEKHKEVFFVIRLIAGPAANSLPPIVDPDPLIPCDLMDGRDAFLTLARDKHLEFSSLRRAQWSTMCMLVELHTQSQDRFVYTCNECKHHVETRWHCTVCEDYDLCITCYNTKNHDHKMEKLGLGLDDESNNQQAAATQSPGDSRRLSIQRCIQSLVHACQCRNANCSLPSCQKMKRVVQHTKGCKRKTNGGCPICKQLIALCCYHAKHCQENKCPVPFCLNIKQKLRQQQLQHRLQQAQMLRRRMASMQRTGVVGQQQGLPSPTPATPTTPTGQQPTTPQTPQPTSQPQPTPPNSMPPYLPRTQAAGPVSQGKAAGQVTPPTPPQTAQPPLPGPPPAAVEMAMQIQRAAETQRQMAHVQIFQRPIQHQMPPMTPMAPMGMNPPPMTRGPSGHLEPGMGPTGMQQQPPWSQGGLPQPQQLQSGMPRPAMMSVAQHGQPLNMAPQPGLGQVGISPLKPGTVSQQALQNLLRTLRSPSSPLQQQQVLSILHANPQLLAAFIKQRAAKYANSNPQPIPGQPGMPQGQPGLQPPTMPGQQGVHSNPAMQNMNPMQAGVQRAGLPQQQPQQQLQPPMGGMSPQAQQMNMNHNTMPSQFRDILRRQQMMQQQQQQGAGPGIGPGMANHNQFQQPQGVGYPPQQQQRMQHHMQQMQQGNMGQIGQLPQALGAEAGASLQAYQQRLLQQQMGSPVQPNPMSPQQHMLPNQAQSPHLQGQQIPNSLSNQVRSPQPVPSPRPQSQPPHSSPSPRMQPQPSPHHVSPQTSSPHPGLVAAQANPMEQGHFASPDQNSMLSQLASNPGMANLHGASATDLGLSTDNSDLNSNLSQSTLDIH

[19] = system: 41 other members of the human bromodomain family; experiment: temperature shift assay, selectivity panel; type: binding; details: 41 other bromodomains
full-length GFP-BRD4 = full-length GFP-BRD4 (Homo sapiens, UniProt O60885); experiment: NanoBRET, full-length BRD4; type: cell-based
full-length CBP [20] = molecular target: T3, full-length CBP (Homo sapiens, UniProt Q92793); type: cell-based; details: GFP-tagged full-length CBP
T3 sequence (Q92793 whole entry): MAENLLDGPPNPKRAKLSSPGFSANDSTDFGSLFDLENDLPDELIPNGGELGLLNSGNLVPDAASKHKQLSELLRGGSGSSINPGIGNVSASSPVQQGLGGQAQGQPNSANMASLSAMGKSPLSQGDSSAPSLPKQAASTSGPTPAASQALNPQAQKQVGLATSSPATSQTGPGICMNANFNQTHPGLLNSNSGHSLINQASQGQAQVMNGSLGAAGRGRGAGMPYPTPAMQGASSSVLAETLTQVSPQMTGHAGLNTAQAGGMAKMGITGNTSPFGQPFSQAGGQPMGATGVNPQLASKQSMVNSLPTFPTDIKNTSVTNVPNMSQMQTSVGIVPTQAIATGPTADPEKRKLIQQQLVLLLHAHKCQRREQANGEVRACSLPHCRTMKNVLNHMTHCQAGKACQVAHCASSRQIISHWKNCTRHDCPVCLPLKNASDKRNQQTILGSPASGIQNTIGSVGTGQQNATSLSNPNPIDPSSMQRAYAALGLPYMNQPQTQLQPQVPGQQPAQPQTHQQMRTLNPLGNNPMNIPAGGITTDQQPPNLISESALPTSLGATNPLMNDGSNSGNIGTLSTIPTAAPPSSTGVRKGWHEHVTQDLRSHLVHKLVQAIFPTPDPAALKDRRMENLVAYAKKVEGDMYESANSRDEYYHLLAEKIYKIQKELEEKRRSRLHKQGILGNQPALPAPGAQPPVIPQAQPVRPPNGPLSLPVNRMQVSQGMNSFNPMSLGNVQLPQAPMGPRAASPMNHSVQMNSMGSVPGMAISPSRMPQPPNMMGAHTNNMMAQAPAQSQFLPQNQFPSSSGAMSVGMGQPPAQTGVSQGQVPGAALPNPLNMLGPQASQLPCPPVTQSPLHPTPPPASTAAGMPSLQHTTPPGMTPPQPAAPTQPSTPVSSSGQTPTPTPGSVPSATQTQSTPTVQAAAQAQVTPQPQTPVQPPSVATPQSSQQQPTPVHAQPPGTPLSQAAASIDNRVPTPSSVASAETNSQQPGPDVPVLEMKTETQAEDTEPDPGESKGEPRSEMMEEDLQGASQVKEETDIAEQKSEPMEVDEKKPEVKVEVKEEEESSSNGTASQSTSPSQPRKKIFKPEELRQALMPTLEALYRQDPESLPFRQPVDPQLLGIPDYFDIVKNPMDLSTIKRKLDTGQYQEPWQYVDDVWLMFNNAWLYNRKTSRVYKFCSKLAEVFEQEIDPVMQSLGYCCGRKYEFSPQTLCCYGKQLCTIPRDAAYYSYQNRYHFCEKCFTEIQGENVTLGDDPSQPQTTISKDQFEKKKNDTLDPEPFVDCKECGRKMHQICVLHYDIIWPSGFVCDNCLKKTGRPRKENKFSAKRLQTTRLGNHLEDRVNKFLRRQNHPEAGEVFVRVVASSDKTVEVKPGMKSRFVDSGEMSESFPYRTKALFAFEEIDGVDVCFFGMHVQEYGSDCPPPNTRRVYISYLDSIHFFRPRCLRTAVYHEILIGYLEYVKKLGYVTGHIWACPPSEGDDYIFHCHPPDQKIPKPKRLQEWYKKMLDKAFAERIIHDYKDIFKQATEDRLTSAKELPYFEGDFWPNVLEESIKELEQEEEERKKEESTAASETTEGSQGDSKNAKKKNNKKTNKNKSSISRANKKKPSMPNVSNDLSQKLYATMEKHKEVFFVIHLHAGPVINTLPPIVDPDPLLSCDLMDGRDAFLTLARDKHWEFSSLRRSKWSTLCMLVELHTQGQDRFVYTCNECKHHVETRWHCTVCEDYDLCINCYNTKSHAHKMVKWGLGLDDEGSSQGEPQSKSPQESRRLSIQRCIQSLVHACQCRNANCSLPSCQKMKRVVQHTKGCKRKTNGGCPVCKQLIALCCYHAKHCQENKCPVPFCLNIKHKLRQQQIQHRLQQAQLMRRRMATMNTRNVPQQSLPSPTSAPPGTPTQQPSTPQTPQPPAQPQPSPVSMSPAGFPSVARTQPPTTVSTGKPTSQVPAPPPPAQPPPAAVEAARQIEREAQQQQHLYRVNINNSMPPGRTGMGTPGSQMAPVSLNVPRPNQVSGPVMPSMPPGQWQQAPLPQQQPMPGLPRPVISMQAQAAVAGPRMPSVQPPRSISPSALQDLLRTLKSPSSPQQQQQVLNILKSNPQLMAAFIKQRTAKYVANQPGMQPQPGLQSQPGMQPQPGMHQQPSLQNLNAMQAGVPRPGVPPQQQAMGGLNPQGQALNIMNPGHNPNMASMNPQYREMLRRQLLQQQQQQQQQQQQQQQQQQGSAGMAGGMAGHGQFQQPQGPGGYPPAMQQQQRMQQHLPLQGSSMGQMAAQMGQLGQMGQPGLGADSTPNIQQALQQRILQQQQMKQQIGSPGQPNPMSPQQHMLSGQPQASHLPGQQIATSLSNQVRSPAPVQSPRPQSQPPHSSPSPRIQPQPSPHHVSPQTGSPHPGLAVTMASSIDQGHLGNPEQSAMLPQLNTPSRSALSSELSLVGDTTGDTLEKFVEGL

CBP bromodomain [21] = molecular target: T2, CBP bromodomain; type: binding; details: read-out: dissociation constant (KD); ITC, in solution
BRD4(1) = BRD4(1) (Homo sapiens, UniProt O60885); experiment: isothermal titration calorimetry; type: binding
SEM cells = experiment: clonogenic growth in methylcellulose; type: cell-based, human; details: dose dependent
In short: as §2

pharmacokinetic study = type: in vivo; details: mice
[22] = system: MLL-AF9 expressing blasts; experiment: extreme limiting dilution analysis; type: cell-based, mouse; details: 5µM for 3 days; vehicle 1/2.3
In short: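 MLL-AF9 leukemic blasts from diseased mice were exposed ex vivo to 5 µM test compound or DMSO for 3 days, then plated at limiting dilution (highest dose 10 cells). A limiting dilution model fitted on a log-fraction plot gave stem cell frequency with 95% confidence intervals. Groups were compared by an overall chi-square test.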

full-length CBP [23] = molecular target: T3, full-length CBP; type: cell-based; details: NanoBRET dose response
CBP = CBP (Homo sapiens, UniProt Q92793); details: BLI
Chain of CBP (Q92793 1085-1192 limits assumed): as the sequence (Q92793 1085-1192 limits assumed) above

MOLM13 = experiment: clonogenic growth in methylcellulose; type: cell-based, human; details: dose dependent
In short: as §2

CBP/p300 HAT activity = details: cited from earlier work

Compound CBP bromodomain (domain or fragment) has a Kd (H3K56ac peptide) of 13800 nM.

For `CCC(=O)N1CCOc2c(cc(-c3ccc(OC)c(OC)c3)cc2OC[C@H]2CCCN(C)C2)C1` [I-CBP112], the cell survival [1] was “did not affect cell survival”, the “interaction in selectivity panel” value (α1A) was “weak interaction” and the “time of disease development in recipient mice” value (MLL-AF9+ AML cells [2]) was “significantly later”. The clonogenic growth (KASUMI-1) was “significantly impaired”, the “interaction in selectivity panel” value (5HT1) was “weak interaction” and the fold selectivity (BRD4(2) [3]; CBP over BRD4(2), from ITC KDs) was 132 fold. The Kd (BRD4(2) [3]; ITC) was 20000 nM, the “synergy (Chou-Talalay)” value ([4]; combination with JQ1) was “strong synergy” and the “synergy (Chou-Talalay)” value ([4]; combination with doxorubicin, except MOLM13) was “strong synergy”. The cell cycle effect (KASUMI-1 cells [5]) was “prominent G1 arrest”, the synergism (MOLM13 cells) was “less pronounced” and the “expression level of CCL2” value [6] was “no effect”. For the same compound, the “expression level of Selectin (CD62)” value [6] was “no effect”, the “expression of IL10” value [6] was “down-regulated” and the “expression of VCAM1/CD106” value [6] was “down-regulated”. For the same compound, the “secreted IgG” value [6] was “up-regulated”, the IC50 (CBP bromodomain [7]) was 170 nM and the “off-target activity in BLI screen” value [8] was “weak off-target activity”. For the same compound, the c-Kit/CD117 expression (MLL-AF9+ AML cells [9]) was “slightly decreased”, the “granulocyte marker Gr-1 expression” value (MLL-AF9+ AML cells [9]) was “slightly decreased” and the “number of colonies and cells in MC” value [10] was “dose dependent reduction”. For the same compound, the cytotoxicity [11] was “without significant cytotoxicity”, the clonogenic growth [12] was “significantly reduced” and the IC50 (isolated CBP bromodomain) was 600 ± 50 nM. The Kd (p300 bromodomain) was 167 ± 8 nM, the clonogenic growth [13] was “significantly reduced” and the “ΔTm (stabilization of melting temperature)” value (CBP bromodomain [14]) was 7.8 ºC. The ΔTm (BRD4(2) [15]) was 0.6 °C, the “self-renewal in clonogenic re-plating” value [16] was “significantly impaired” and the “colony number in MC” value [17] was “did not affect”. For the same compound, the apoptosis (KASUMI-1 cells [18]) was “signs of apoptosis”, the “displacement of p300 from chromatin” value (p300; 8h) was “did not see significant displacement” and the p300 occupancy (p300; 4 days, vs DMSO) was “increased p300 occupancy”. For the same compound, the ΔTm values [19] was “low”, the “displacement of full-length BRD4” value (full-length GFP-BRD4) was “No displacement” and the FRAP recovery times (full-length CBP [20]) was “did not lead to decreased recovery times”. The Kd (CBP bromodomain [21]) was 151 ± 6 nM, the fold selectivity (BRD4(1); CBP over BRD4(1), from ITC KDs) was 37 fold and the Kd (BRD4(1); ITC) was 5600 nM. The clonogenic growth (SEM cells) was “significantly impaired”, the AUC (pharmacokinetic study; IP 3 mg/kg) was 384 ng/h/mL and the half-life (pharmacokinetic study; IP 3 mg/kg) was 36 ± 6 min. For the same compound, the “mean Cmax” value (pharmacokinetic study; IP 3 mg/kg) was 590 ng/mL, the “bioavailability F%” value (pharmacokinetic study; IP vs IV, (AUCt/Dip)/(AUC∞/Div)) was 114 ± 63% and the blood clearance (pharmacokinetic study; IV 1.2 mg/kg) was “high”. The volume distribution (pharmacokinetic study; IV 1.2 mg/kg) was “moderate”, the Cmax (pharmacokinetic study; read-out: mean Cmax, IP 3 mg/kg, n=3) was 1260 ± 740 nM and the “estimated stem cell frequency” value [22] was “significant decrease and 1/13”. The “effect on recruitment of full-length CBP to chromatin” value (full-length CBP [23]) was “no significant effect”, the Kd (CBP) was 142 nM and the clonogenic growth (MOLM13) was “significantly impaired”.

For `Cc1sc2c(c1C)C(c1ccc(Cl)cc1)=N[C@@H](CC(=O)OC(C)(C)C)c1nnc(C)n1-2` [JQ1, reference compound], the “activity alone in WST1 assay” value [4] was “low nM activity”, the “expression of IL10” value [6] was “down-regulated” and the “expression of VCAM1/CD106” value [6] was “down-regulated”. The “secreted IgG” value [6] was “strongly down-regulated”.

In the case of `CC1=NN(c2ccc(C(=O)O)cc2)C(=O)/C1=C\c1ccc(-c2cc(C)c(C)cc2[N+](=O)[O-])o1` [C646], the HAT inhibitory activity (CBP/p300 HAT activity) is given as “low µM activity”.

In the case of `COc1cccc2c1C(=O)c1c(O)c3c(c(O)c1C2=O)C[C@@](O)(C(=O)CO)C[C@@H]3O[C@H]1C[C@H](N)[C@H](O)[C@H](C)O1` [doxorubicin, reference compound], the “activity alone in WST1 assay” value [4] is reported as “low nM activity”.
